miR122 inh = miR-122 Renilla sensor signal increase in Huh7, primary screen, miR-122 inhibitor project, cell-based, single point, plate reader | Huh7 miR-122 Renilla luciferase sensor, 48 h; neutral wells = 0, positive control = 100 | activation (reporter increase), % at 12.5 µM | hit rate 0.3% among 340,000 | AID 602342, 2012;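 active = mean replicate activation score at least 90 and every replicate individually at or above 90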;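 also: higher luciferase means less miR-122 activity so hits act as miR-122 inhibitors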
SIRT5 block = SIRT5 desuccinylase inhibitors, primary screen, biochemical, fluorescence imaging, single point, set 5; inhibition, % at 15 µM; Purified SirT5, succinyl-peptide AMC, trypsin-coupled fluorescence; hit rate 1.1% among 330,000; in the data active = inhibition above about 15%
E-sel inducer = E-selectin induction in HUVECs, primary screen, imaging, HUVEC, immunofluorescence imaging, single point; P16581; normalized: neutral wells 0, TNF-alpha wells 100; activation, % at 7.58 µM; hit rate 0.37% among 260,000;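 active = mean E-selectin-positive cell signal at least 10% of the positive control, reached in at least 60% of replicates, without over 20% cell loss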
Target sequence (P16581 whole entry, looked up): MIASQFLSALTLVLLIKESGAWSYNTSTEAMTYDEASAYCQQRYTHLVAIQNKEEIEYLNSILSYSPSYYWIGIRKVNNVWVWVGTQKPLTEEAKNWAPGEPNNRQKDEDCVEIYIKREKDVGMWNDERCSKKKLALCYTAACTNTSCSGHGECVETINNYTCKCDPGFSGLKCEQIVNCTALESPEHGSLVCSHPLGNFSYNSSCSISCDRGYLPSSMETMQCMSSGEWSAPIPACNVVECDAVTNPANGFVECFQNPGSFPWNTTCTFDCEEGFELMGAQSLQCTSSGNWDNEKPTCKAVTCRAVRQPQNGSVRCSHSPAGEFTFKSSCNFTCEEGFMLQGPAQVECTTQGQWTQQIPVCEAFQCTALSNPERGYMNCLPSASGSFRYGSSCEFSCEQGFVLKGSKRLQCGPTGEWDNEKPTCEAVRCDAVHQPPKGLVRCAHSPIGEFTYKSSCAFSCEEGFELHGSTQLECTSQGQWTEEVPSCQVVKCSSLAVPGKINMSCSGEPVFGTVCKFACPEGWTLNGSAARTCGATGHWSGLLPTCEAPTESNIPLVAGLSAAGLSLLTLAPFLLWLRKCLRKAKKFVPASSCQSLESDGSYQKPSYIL
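System: HUVEC, human umbilical vein endothelial cells; quantity: 3,000 cells/well; buffer or medium: EGM-2 medium, gelatin-coated wells; dosing: single-point compound dose; detection: immunofluorescence imaging; evaluation: % PE-positive cells; benchmarks: TNF-alpha, DMSO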
FGF22 binding = binders of human FGF22 protein, primary screen, FGF22 synaptogenesis inhibitor project, biophysical, thermal shift, single point. recombinant FGF22 thermal shift, SYPRO orange fluorescence; percent of sucrose octasulfate shift, DMSO zero. activity (Tm shift, normalised), % at 9.99 µM. hit rate 1.5% among 340,000. AID 651658, 2012;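 active = mean Tm shift, scaled 0 neutral to 100 positive control, at about 1.3% or above, every replicate too, limit read from the data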
S100A4 MyoIIA = inhibitors of S100A4-myosin IIA peptide binding, primary screen, biochemical, fluorescence polarization, TAMRA-MyoIIA peptide; Protein S100-A4 (Homo sapiens), P26447; hit rate 0.14% among 360,000; inhibition, % at 10.7 µM;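 active = mean inhibition of at least 70% across replicates, with every replicate also reaching that level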
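Material: S100A4 monomer protein | Medium: HEPES pH 7.2 with CaCl2, KCl, NaCl, DTT, Triton | Reagent: Labelled myosin peptide probe, 5 nM | Doses: One dose per compound | Times: 5 min incubation before reading | Benchmarks: Neutral control DMSO, positive control TFP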
Each line names hits and unclear results; the compound was inactive in the other large screens. Only some compounds are listed: those with a hit (about 2.5% of all), similar ones and a draw of the others.

Cc1cccc(C)c1NC(=O)Cn1c(=O)c(N2CCCCC2)c(N)n(C)c1=O	none
C[C@@H]1CCCCO[C@H](CN(C)Cc2ccc(C(=O)O)cc2)[C@H](C)CN([C@@H](C)CO)C(=O)c2cc(NC(=O)CCCN(C)C)ccc2O1	none
Cc1ccc(OCCSc2nc3ccccc3n2CCC(=O)O)cc1	SIRT5 block 21.4 (no result: miR122 inh)
CC(C)(C)NS(=O)(=O)c1ccc(NC(=O)C2CCCCC2)cc1	none
CC(C)(CO)NS(=O)(=O)c1ccc2c(c1)C(=NO)c1cc(S(=O)(=O)NC(C)(C)CO)ccc1-2	FGF22 binding 43 (no result: miR122 inh, E-sel inducer)
Cc1ccc(S(=O)(=O)Nc2ccc3c(c2)C(=O)N([C@@H](C)CO)C[C@H](C)[C@@H](CN(C)S(=O)(=O)c2ccc(F)cc2)OCCCC[C@@H](C)O3)cc1	none (no result: miR122 inh)
Cc1ccc(-c2ccc3c(c2)O[C@@H](CN(C)Cc2ccccc2)[C@@H](C)CN([C@H](C)CO)S3(=O)=O)cc1	none
CC(C(=O)Nc1ccc(F)c(F)c1F)N(C)Cc1cccs1 (centres undefined)	SIRT5 block 16.3
CC1=C(C(=O)OCC(Br)(Br)Br)C(c2cccc([N+](=O)[O-])c2)NC(=O)N1CCCC(=O)O (centres undefined)	SIRT5 block 23 (no result: miR122 inh)
CC(C)CNC(=O)c1cc([N+](=O)[O-])ccc1N1CCCCC1	FGF22 binding 43.2 (no result: E-sel inducer)
O=C(O)C(=Cc1ccncc1)c1cccc2ccccc12	FGF22 binding 43.3 (no result: SIRT5 block)
COc1ccc2c3c(n(C)c2c1)[C@H](CO)NCC31CN(Cc2ccncc2)C1	none (no result: miR122 inh, SIRT5 block, S100A4 MyoIIA)
COc1ccccc1NC(=O)N1CC(=O)N2[C@H](CO)[C@H](c3ccc(C#CC4CC4)cc3)[C@H]2C1	none (no result: miR122 inh, FGF22 binding)
CC(C)NC(=O)N1[C@H](CN(C)C(=O)c2ccncc2)[C@@H](c2ccccc2)[C@@H]1CO	none
CN(C)CC#Cc1ccc([C@@H]2[C@H]3CN(C(=O)C4CCCC4)CCCCN3[C@H]2CO)cc1	none (no result: E-sel inducer)
COc1ccc(C(=O)Nc2cc(C)on2)cc1[N+](=O)[O-]	FGF22 binding 43 (no result: miR122 inh, E-sel inducer)
Cc1ncc([N+](=O)[O-])n1CC(=O)Nc1ccccc1	FGF22 binding 43.0 (no result: miR122 inh, E-sel inducer)
O=C([C@@H]1[C@@H](CO)[C@@H]2Cn3c(cccc3=O)[C@@H]2N1CC1CCCCC1)N1CCOCC1	none (no result: miR122 inh, FGF22 binding)
CO[C@H]1CN(C)C(=O)c2cc(NC(=O)C3CCC3)ccc2OC[C@@H](C)N(Cc2ccccn2)C[C@@H]1C	none (no result: miR122 inh)
Cc1ccc(NC(=O)CN2C(=O)N/C(=C/c3cc(C)n(-c4ccc(C(=O)O)cc4)c3C)C2=O)cc1	SIRT5 block 26 (no result: miR122 inh, E-sel inducer)
COCC(=O)Nc1ccc2c(c1)OC[C@H](C)N(Cc1cccnc1)C[C@@H](C)[C@H](OC)CN(C)C2=O	none (no result: miR122 inh)
COCCCNC(=S)N1CCN(Cc2ccc3c(c2)OCO3)CC1	FGF22 binding 44 (no result: E-sel inducer)
O=C(Nn1c(-c2ccncc2)nc2ccccc2c1=O)c1ccccc1Br	E-sel inducer 113.6
COc1ccc(CN2C(=O)C3C4C=CC(C4)C3C2=O)cc1 (centres undefined)	none (no result: E-sel inducer)
CC(C)CC#Cc1ccc2c(c1)O[C@H](CN(C)C(=O)c1cccc(F)c1)[C@@H](C)CN([C@@H](C)CO)S2(=O)=O	SIRT5 block 18
Clc1ccccc1CN1CCN(CCCc2ccccc2)CC1	FGF22 binding 43 (no result: miR122 inh)
COc1ccc(NC(=O)N(C)C[C@@H]2Oc3ccc(NC(=O)CCC(F)(F)F)cc3CC(=O)N([C@H](C)CO)C[C@H]2C)cc1	none
CCNC(=O)[C@@H]1[C@@H](CO)[C@@H]2Cn3c(cccc3=O)[C@@H]2N1Cc1ccccc1Cl	none
O=C(NCCc1c[nH]c2ccccc12)/C(=C/c1ccco1)NC(=O)c1ccco1	FGF22 binding 43 (no result: miR122 inh)
Cc1ccc(C(NC(=O)N2CC(C)OC(C)C2)C(Cl)Cl)cc1F (centres undefined)	none (no result: SIRT5 block, FGF22 binding, S100A4 MyoIIA)
